Assay results taken from ChEMBL document CHEMBL5058577, “EUbOPEN Chemogenomics Library 2 (Multiplex)” (2022).

System: HEK-293T
Assay: Multiplex assay against HEK293T
Type: toxicity, cell-based
Conditions: human
How it was run: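 Cells stained live at seeding with Hoechst33342, BioTracker Green Microtubule Cytoskeleton Dye, MitoTracker Red and Annexin V Alexa Fluor 680 were imaged on a CQ1 microscope at 37°C and 5% CO2 after compound addition. Their classification by CellPathfinder machine-learning gating ran from Hoechst high-intensity objects versus normal cells, to healthy, pyknosed or fragmented nuclei among normal cells, to mitotic or apoptotic among pyknosed cells. Tubulin, mitochondrial-mass and membrane-permeability phenotypes are per cents of healthy-nucleus cells.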

[1] = 12 h, 1 µM, compound concentration 1 uM, replicate 1
[2] = 12 h, 1 µM, compound concentration 1 uM, replicate 2
[3] = 12 h, 10 µM, compound concentration 10 uM, replicate 1
[4] = 12 h, 10 µM, compound concentration 10 uM, replicate 2
[5] = 24 h, 1 µM, compound concentration 1 uM, replicate 1
[6] = 24 h, 1 µM, compound concentration 1 uM, replicate 2
[7] = 24 h, 10 µM, compound concentration 10 uM, replicate 1
[8] = 24 h, 10 µM, compound concentration 10 uM, replicate 2
[9] = 48 h, 1 µM, compound concentration 1 uM, replicate 1
[10] = 48 h, 1 µM, compound concentration 1 uM, replicate 2
[11] = 48 h, 10 µM, compound concentration 10 uM, replicate 1
[12] = 48 h, 10 µM, compound concentration 10 uM, replicate 2

CC(F)(F)CN1CCOc2c(nn(-c3ccccc3Cl)c2-c2ccc(Cl)cc2)C1=O
Population Apoptotic (%) [1]: 29%
Population Healthy Nuclei (%) [1]: 77%
Population Membrane Permeable-Phenotype (%) [1]: 0%
Population Mitochondria Different-Phenotype (%) [1]: 43%
Population Mitotic Cells (%) [1]: 70%
Population Normal (%) [1]: 93%
Population Pyknosed Nuclei (%) [1]: 12%
Total Cell Count [1]: 397
Population Apoptotic (%) [2]: 64%
Population Healthy Nuclei (%) [2]: 78%
Population Mitochondria Different-Phenotype (%) [2]: 53%
Population Mitotic Cells (%) [2]: 35%
Population Normal (%) [2]: 91%
Population Pyknosed Nuclei (%) [2]: 16%
Total Cell Count [2]: 369
Population Apoptotic (%) [3]: 57%
Population Healthy Nuclei (%) [3]: 73%
Population Membrane Permeable-Phenotype (%) [3]: 0%
Population Mitochondria Different-Phenotype (%) [3]: 78%
Population Mitotic Cells (%) [3]: 42%
Population Normal (%) [3]: 89%
Population Pyknosed Nuclei (%) [3]: 22%
Total Cell Count [3]: 384
Population Apoptotic (%) [4]: 43%
Population Healthy Nuclei (%) [4]: 75%
Population Mitochondria Different-Phenotype (%) [4]: 84%
Population Mitotic Cells (%) [4]: 56%
Population Normal (%) [4]: 94%
Population Pyknosed Nuclei (%) [4]: 18%
Total Cell Count [4]: 397
Population Apoptotic (%) [5]: 25%
Population Healthy Nuclei (%) [5]: 79%
Population Membrane Permeable-Phenotype (%) [5]: 0%
Population Mitochondria Different-Phenotype (%) [5]: 22%
Population Mitotic Cells (%) [5]: 74%
Population Normal (%) [5]: 97%
Population Pyknosed Nuclei (%) [5]: 11%
Total Cell Count [5]: 568
Population Apoptotic (%) [6]: 43%
Population Healthy Nuclei (%) [6]: 84%
Population Mitochondria Different-Phenotype (%) [6]: 31%
Population Mitotic Cells (%) [6]: 56%
Population Normal (%) [6]: 93%
Population Pyknosed Nuclei (%) [6]: 8%
Total Cell Count [6]: 478
Population Apoptotic (%) [7]: 57%
Population Healthy Nuclei (%) [7]: 76%
Population Membrane Permeable-Phenotype (%) [7]: 0%
Population Mitochondria Different-Phenotype (%) [7]: 71%
Population Mitotic Cells (%) [7]: 42%
Population Normal (%) [7]: 92%
Population Pyknosed Nuclei (%) [7]: 15%
Total Cell Count [7]: 450
Population Apoptotic (%) [8]: 41%
Population Healthy Nuclei (%) [8]: 80%
Population Mitochondria Different-Phenotype (%) [8]: 79%
Population Mitotic Cells (%) [8]: 58%
Population Normal (%) [8]: 94%
Total Cell Count [8]: 477
Population Apoptotic (%) [9]: 22%
Population Healthy Nuclei (%) [9]: 77%
Population Membrane Permeable-Phenotype (%) [9]: 1%
Population Mitochondria Different-Phenotype (%) [9]: 14%
Population Mitotic Cells (%) [9]: 77%
Population Normal (%) [9]: 99%
Population Pyknosed Nuclei (%) [9]: 7%
Total Cell Count [9]: 1015
Population Apoptotic (%) [10]: 25%
Population Healthy Nuclei (%) [10]: 79%
Population Mitochondria Different-Phenotype (%) [10]: 23%
Population Mitotic Cells (%) [10]: 74%
Population Normal (%) [10]: 97%
Total Cell Count [10]: 734
Population Apoptotic (%) [11]: 55%
Population Healthy Nuclei (%) [11]: 74%
Population Membrane Permeable-Phenotype (%) [11]: 0%
Population Mitochondria Different-Phenotype (%) [11]: 62%
Population Mitotic Cells (%) [11]: 44%
Population Normal (%) [11]: 93%
Total Cell Count [11]: 540
Population Apoptotic (%) [12]: 35%
Population Healthy Nuclei (%) [12]: 78%
Population Mitochondria Different-Phenotype (%) [12]: 68%
Population Mitotic Cells (%) [12]: 65%
Population Pyknosed Nuclei (%) [12]: 11%
Total Cell Count [12]: 558

COc1cc2nc(N3CCN(C(=O)COc4c(OC)cccc4C(C)C)CC3)nc(N)c2cc1OC.Cl.Cl
Population Apoptotic (%) [1]: 35%
Population Fragmented Nuclei (%) [1]: 12%
Population Healthy Nuclei (%) [1]: 77%
Population Hoechst High Intensity Objects (%) [1]: 5%
Population Membrane Permeable-Phenotype (%) [1]: 0%
Population Mitochondria Different-Phenotype (%) [1]: 48%
Population Mitotic Cells (%) [1]: 64%
Population Normal (%) [1]: 94%
Population Pyknosed Nuclei (%) [1]: 9%
Population Tubulin-Different-Phenotype (%) [1]: 23%
Total Cell Count [1]: 402
Population Apoptotic (%) [2]: 46%
Population Fragmented Nuclei (%) [2]: 8%
Population Healthy Nuclei (%) [2]: 81%
Population Hoechst High Intensity Objects (%) [2]: 4%
Population Mitochondria Different-Phenotype (%) [2]: 58%
Population Mitotic Cells (%) [2]: 53%
Population Normal (%) [2]: 95%
Population Tubulin-Different-Phenotype (%) [2]: 18%
Total Cell Count [2]: 365
Population Apoptotic (%) [3]: 52%
Population Fragmented Nuclei (%) [3]: 13%
Population Healthy Nuclei (%) [3]: 69%
Population Hoechst High Intensity Objects (%) [3]: 25%
Population Membrane Permeable-Phenotype (%) [3]: 1%
Population Mitochondria Different-Phenotype (%) [3]: 74%
Population Mitotic Cells (%) [3]: 48%
Population Normal (%) [3]: 74%
Population Pyknosed Nuclei (%) [3]: 17%
Population Tubulin-Different-Phenotype (%) [3]: 81%
Total Cell Count [3]: 386
Population Apoptotic (%) [4]: 57%
Population Fragmented Nuclei (%) [4]: 14%
Population Healthy Nuclei (%) [4]: 67%
Population Hoechst High Intensity Objects (%) [4]: 18%
Population Membrane Permeable-Phenotype (%) [4]: 3%
Population Mitochondria Different-Phenotype (%) [4]: 66%
Population Mitotic Cells (%) [4]: 42%
Population Normal (%) [4]: 81%
Population Pyknosed Nuclei (%) [4]: 18%
Population Tubulin-Different-Phenotype (%) [4]: 66%
Total Cell Count [4]: 286
Population Apoptotic (%) [5]: 35%
Population Fragmented Nuclei (%) [5]: 11%
Population Healthy Nuclei (%) [5]: 77%
Population Hoechst High Intensity Objects (%) [5]: 5%
Population Membrane Permeable-Phenotype (%) [5]: 0%
Population Mitochondria Different-Phenotype (%) [5]: 27%
Population Mitotic Cells (%) [5]: 64%
Population Normal (%) [5]: 95%
Population Pyknosed Nuclei (%) [5]: 10%
Population Tubulin-Different-Phenotype (%) [5]: 19%
Total Cell Count [5]: 540
Population Apoptotic (%) [6]: 42%
Population Fragmented Nuclei (%) [6]: 8%
Population Healthy Nuclei (%) [6]: 84%
Population Hoechst High Intensity Objects (%) [6]: 2%
Population Mitochondria Different-Phenotype (%) [6]: 44%
Population Mitotic Cells (%) [6]: 57%
Population Normal (%) [6]: 97%
Population Pyknosed Nuclei (%) [6]: 7%
Population Tubulin-Different-Phenotype (%) [6]: 16%
Total Cell Count [6]: 472
Population Apoptotic (%) [7]: 42%
Population Fragmented Nuclei (%) [7]: 14%
Population Healthy Nuclei (%) [7]: 64%
Population Hoechst High Intensity Objects (%) [7]: 29%
Population Membrane Permeable-Phenotype (%) [7]: 2%
Population Mitochondria Different-Phenotype (%) [7]: 68%
Population Mitotic Cells (%) [7]: 57%
Population Normal (%) [7]: 70%
Population Pyknosed Nuclei (%) [7]: 21%
Population Tubulin-Different-Phenotype (%) [7]: 69%
Total Cell Count [7]: 498
Population Apoptotic (%) [8]: 51%
Population Fragmented Nuclei (%) [8]: 13%
Population Healthy Nuclei (%) [8]: 59%
Population Hoechst High Intensity Objects (%) [8]: 39%
Population Mitochondria Different-Phenotype (%) [8]: 72%
Population Mitotic Cells (%) [8]: 48%
Population Normal (%) [8]: 60%
Population Pyknosed Nuclei (%) [8]: 27%
Population Tubulin-Different-Phenotype (%) [8]: 63%
Total Cell Count [8]: 286
Population Apoptotic (%) [9]: 28%
Population Fragmented Nuclei (%) [9]: 16%
Population Healthy Nuclei (%) [9]: 76%
Population Hoechst High Intensity Objects (%) [9]: 2%
Population Membrane Permeable-Phenotype (%) [9]: 1%
Population Mitochondria Different-Phenotype (%) [9]: 18%
Population Mitotic Cells (%) [9]: 71%
Population Normal (%) [9]: 97%
Population Pyknosed Nuclei (%) [9]: 6%
Population Tubulin-Different-Phenotype (%) [9]: 11%
Total Cell Count [9]: 930
Population Apoptotic (%) [10]: 11%
Population Fragmented Nuclei (%) [10]: 15%
Population Healthy Nuclei (%) [10]: 78%
Population Hoechst High Intensity Objects (%) [10]: 3%
Population Membrane Permeable-Phenotype (%) [10]: 0%
Population Mitotic Cells (%) [10]: 88%
Population Normal (%) [10]: 96%
Population Tubulin-Different-Phenotype (%) [10]: 12%
Total Cell Count [10]: 737
Population Apoptotic (%) [11]: 31%
Population Fragmented Nuclei (%) [11]: 18%
Population Healthy Nuclei (%) [11]: 56%
Population Hoechst High Intensity Objects (%) [11]: 41%
Population Membrane Permeable-Phenotype (%) [11]: 3%
Population Mitochondria Different-Phenotype (%) [11]: 48%
Population Mitotic Cells (%) [11]: 68%
Population Normal (%) [11]: 58%
Population Pyknosed Nuclei (%) [11]: 25%
Population Tubulin-Different-Phenotype (%) [11]: 56%
Total Cell Count [11]: 660
Population Apoptotic (%) [12]: 30%
Population Fragmented Nuclei (%) [12]: 17%
Population Healthy Nuclei (%) [12]: 59%
Population Hoechst High Intensity Objects (%) [12]: 46%
Population Membrane Permeable-Phenotype (%) [12]: 1%
Population Mitochondria Different-Phenotype (%) [12]: 49%
Population Mitotic Cells (%) [12]: 69%
Population Normal (%) [12]: 53%
Population Pyknosed Nuclei (%) [12]: 23%
Population Tubulin-Different-Phenotype (%) [12]: 38%
Total Cell Count [12]: 430
